From ChEMBL document CHEMBL1126283, “Thromboxane receptor antagonism combined with thromboxane synthase inhibition. 4. 8-[[(4-Chlorophenyl)sulfonyl]amino]-4-(3-(3-pyridinyl) propyl)octanoic acid and analogs” (J Med Chem, 1992)

species on record: Canis familiaris; experiment: Evaluated for contraction of dog saphenous vein; format: functional, organism-based; details: Canis lupus familiaris, read-out: pA2 (converted)
Outline: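 Dog saphenous vein rings contracted with U 46619; antagonism expressed as pA2. Number of determinations = 1, with more than 12 rings per determination and a single drug concentration applied to each ring.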

Structure (SMILES)	Kb [nM]
CC(C)(CC(CCCCNS(=O)(=O)c1ccc(Cl)cc1)CCCc1cccnc1)C(=O)O (stereo not drawn)	1
O=C(O)CCC(CCCCNS(=O)(=O)c1ccc(Cl)cc1)CCCn1ccnc1 (stereo not drawn)	5.5
O=C(O)CCC(CCCCNS(=O)(=O)c1ccc(Cl)cc1)CCCc1ccc[n+]([O-])c1 (stereo not drawn)	7.41
O=C(O)CCC(C/C=C/c1cccnc1)CCCCNS(=O)(=O)c1ccc(Cl)cc1 (stereo not drawn)	0.603
O=C(O)CCC(CCCCNS(=O)(=O)c1ccc(Cl)cc1)CCn1ccnc1 (stereo not drawn)	34.7
CC(CC(CCCCNS(=O)(=O)c1ccc(Cl)cc1)CCCc1cccnc1)C(=O)O (stereo not drawn)	1.48
O=C(O)C(=O)NC(CCCCNS(=O)(=O)c1ccc(Cl)cc1)CCCc1cccnc1 (stereo not drawn)	1.86
O=S(=O)(NCCCCC(CCCc1cccnc1)CCC1N=NN=N1)c1ccc(Cl)cc1 (stereo not drawn)	0.468
O=C(O)CSC(CCCCNS(=O)(=O)c1ccc(Cl)cc1)CCCc1cccnc1 (stereo not drawn)	0.269
O=C(O)CC(CCCCNS(=O)(=O)c1ccc(Cl)cc1)CCCc1cccnc1 (stereo not drawn)	3.72
Cc1ccc(S(=O)(=O)NCCCCC(CCCc2cccnc2)CCC(=O)O)cc1 (stereo not drawn)	1.55
O=C(O)CCC(CCCCNS(=O)(=O)c1ccc(Cl)cc1)CCOc1cccnc1 (stereo not drawn)	0.398

species on record: Cavia porcellus; experiment: Inhibition of bronchoconstriction in guinea pigs; format: functional; details: Lung
Outline: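 Guinea pigs with cannulated trachea, ventilated at 40 strokes/min, given succinylcholine (1.0 mg/kg). Arachidonic acid priming dose 0.25 mg/kg iv, then 0.5 mg/kg iv. Test compound was then given as an iv bolus, with a 0.5 mg/kg AA challenge 5 min later. Peak insufflation pressure expressed as % of control. Five doses (0.1-1000 µg/kg), 6-8 animals per dose, ED50 derived.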

Structure (SMILES)	ED50 [µg/kg]
O=C(O)CSC(CCCCNS(=O)(=O)c1ccc(Cl)cc1)CCCc1cccnc1 (stereo not drawn)	7.42
O=C(O)CCC(CCCCNS(=O)(=O)c1ccc(Cl)cc1)CCOc1cccnc1 (stereo not drawn)	5.2
O=C(O)CCC(CCCCNS(=O)(=O)c1ccc(Cl)cc1)CCCc1cccnc1 (stereo not drawn)	5.75

system: Cavia porcellus; experiment: Ex vivo inhibition of U-46,619-induced aggregation of guinea pig platelets after peroral administration of 10 mg/kg dose at 6 hr time; format: functional; details: route oral
Outline: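 Male Hartley guinea pigs (350-400 g), fasted 12-16 h, dosed orally in 3% fortified cornstarch suspension vehicle; groups of three to six. At 6 h, cardiac-puncture blood drawn under methoxyflurane into citrate (0.0129 M final). PRP obtained at 500g, 7 min. PRP preincubated 1 min at 37 °C with stirring, then U 46619 added. Aggregation ratio = EC50 drug-treated/EC50 vehicle-treated.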

Structure (SMILES)	Concentration ratio
O=C(O)CCC(CCCCNS(=O)(=O)c1ccc(Cl)cc1)CCOc1cccnc1 (stereo not drawn)	>100
O=C(O)CCC(CCCCNS(=O)(=O)c1ccc(Cl)cc1)CCCc1cccnc1 (stereo not drawn)	11.8

system: Cavia porcellus; experiment: Ex vivo inhibition of U-46,619-induced aggregation of guinea pig platelets after peroral administration of 10 mg/kg dose at 1 hr time; format: functional; details: route oral
Outline: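 Fasted (12-16 h) male Hartley guinea pigs (350-400 g), 3-6 per group, dosed orally in a 3% fortified cornstarch suspension vehicle. At 1 h (or 6 h), animals under methoxyflurane anaesthesia were bled by cardiac puncture into citrate (0.0129 M final). PRP (500g, 7 min) was stirred 1 min at 37 °C, then U 46619 added. Result reported as EC50 drug-treated / EC50 vehicle.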

Structure (SMILES)	Concentration ratio
CC(C)(CC(CCCCNS(=O)(=O)c1ccc(Cl)cc1)CCCc1cccnc1)C(=O)O (stereo not drawn)	8.7
CC(CC(CCCCNS(=O)(=O)c1ccc(Cl)cc1)CCCc1cccnc1)C(=O)O (stereo not drawn)	9
O=S(=O)(NCCCCC(CCCc1cccnc1)CCC1N=NN=N1)c1ccc(Cl)cc1 (stereo not drawn)	10
O=C(O)CSC(CCCCNS(=O)(=O)c1ccc(Cl)cc1)CCCc1cccnc1 (stereo not drawn)	33
O=C(O)CCC(CCCCNS(=O)(=O)c1ccc(Cl)cc1)CCOc1cccnc1 (stereo not drawn)	>100
O=C(O)CCC(CCCCNS(=O)(=O)c1ccc(Cl)cc1)CCCc1cccnc1 (stereo not drawn)	27.3

species on record: Homo sapiens; experiment: Evaluated in vitro for the inhibition of U 46619 induced aggregation of platelet-rich plasma; details: not given
Outline: (§1)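 Antagonism of aggregation induced by the PGH2/TxA2 mimetic U 46619, run in human washed platelets (WP) and in platelet-rich plasma (PRP); IC50 reported. Values come from one or two determinations.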

Structure (SMILES)	IC50 [nM]
CC(C)(CC(CCCCNS(=O)(=O)c1ccc(Cl)cc1)CCCc1cccnc1)C(=O)O (stereo not drawn)	3700
O=C(O)CCC(C/C=C/c1cccnc1)CCCCNS(=O)(=O)c1ccc(Cl)cc1 (stereo not drawn)	1190
O=C(O)C(=O)NC(CCCCNS(=O)(=O)c1ccc(Cl)cc1)CCCc1cccnc1 (stereo not drawn)	11300

Further lines, results first:

IC50 [nM]	Structure (SMILES)
910	O=S(=O)(NCCCCC(CCCc1cccnc1)CCC1N=NN=N1)c1ccc(Cl)cc1 (stereo not drawn)
3700	O=C(O)CCC(CCCCNS(=O)(=O)c1ccc(Cl)cc1)CCCn1ccnc1 (stereo not drawn)
8700	O=C(O)CCC(CCCCNS(=O)(=O)c1ccc(Cl)cc1)CCCc1ccc[n+]([O-])c1 (stereo not drawn)
2900	CC(CC(CCCCNS(=O)(=O)c1ccc(Cl)cc1)CCCc1cccnc1)C(=O)O (stereo not drawn)
280	O=C(O)CCC(CCCCNS(=O)(=O)c1ccc(Cl)cc1)CCOc1cccnc1 (stereo not drawn)
400	O=C(O)CSC(CCCCNS(=O)(=O)c1ccc(Cl)cc1)CCCc1cccnc1 (stereo not drawn)
15200	Cc1ccc(S(=O)(=O)NCCCCC(CCCc2cccnc2)CCC(=O)O)cc1 (stereo not drawn)

species on record: Homo sapiens; experiment: In vitro inhibition of U 46619 induced aggregation of washed platelets; details: not given; outline: as §1

Structure (SMILES)	IC50 [nM]
CC(C)(CC(CCCCNS(=O)(=O)c1ccc(Cl)cc1)CCCc1cccnc1)C(=O)O (stereo not drawn)	18
O=C(O)CCC(C/C=C/c1cccnc1)CCCCNS(=O)(=O)c1ccc(Cl)cc1 (stereo not drawn)	27
O=C(O)CCC(CCCCNS(=O)(=O)c1ccc(Cl)cc1)CCn1ccnc1 (stereo not drawn)	1520
O=C(O)C(=O)NC(CCCCNS(=O)(=O)c1ccc(Cl)cc1)CCCc1cccnc1 (stereo not drawn)	590
O=C(O)CC(CCCCNS(=O)(=O)c1ccc(Cl)cc1)CCCc1cccnc1 (stereo not drawn)	200

The remaining lines, values ahead:

IC50 [nM]	Structure (SMILES)
22	O=S(=O)(NCCCCC(CCCc1cccnc1)CCC1N=NN=N1)c1ccc(Cl)cc1 (stereo not drawn)
980	O=C(O)CCC(CCCCNS(=O)(=O)c1ccc(Cl)cc1)CCCn1ccnc1 (stereo not drawn)
500	O=C(O)CCC(CCCCNS(=O)(=O)c1ccc(Cl)cc1)CCCc1ccc[n+]([O-])c1 (stereo not drawn)
53	CC(CC(CCCCNS(=O)(=O)c1ccc(Cl)cc1)CCCc1cccnc1)C(=O)O (stereo not drawn)
13	O=C(O)CCC(CCCCNS(=O)(=O)c1ccc(Cl)cc1)CCOc1cccnc1 (stereo not drawn)
6	O=C(O)CSC(CCCCNS(=O)(=O)c1ccc(Cl)cc1)CCCc1cccnc1 (stereo not drawn)
58	Cc1ccc(S(=O)(=O)NCCCCC(CCCc2cccnc2)CCC(=O)O)cc1 (stereo not drawn)

target: T1, Thromboxane-A synthase (Homo sapiens, UniProt P24557); experiment: In vitro inhibition of Thromboxane A2 synthase; details: not given
T1 sequence (P24557 whole entry): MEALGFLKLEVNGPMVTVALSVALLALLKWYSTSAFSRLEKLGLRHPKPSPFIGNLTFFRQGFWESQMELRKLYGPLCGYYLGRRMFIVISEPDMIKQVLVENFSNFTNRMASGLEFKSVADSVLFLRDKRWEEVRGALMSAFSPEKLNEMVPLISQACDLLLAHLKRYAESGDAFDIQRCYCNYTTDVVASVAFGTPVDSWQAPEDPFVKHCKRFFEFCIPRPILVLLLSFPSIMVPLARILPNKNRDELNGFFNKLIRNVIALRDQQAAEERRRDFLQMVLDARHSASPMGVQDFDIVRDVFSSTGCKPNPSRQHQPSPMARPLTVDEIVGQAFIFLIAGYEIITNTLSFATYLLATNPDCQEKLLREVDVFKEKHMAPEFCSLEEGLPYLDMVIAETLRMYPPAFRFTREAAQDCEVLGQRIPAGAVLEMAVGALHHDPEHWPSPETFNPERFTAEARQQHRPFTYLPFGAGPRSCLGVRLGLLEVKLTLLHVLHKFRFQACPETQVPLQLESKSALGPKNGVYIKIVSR

Structure (SMILES)	IC50 [nM]
CC(C)(CC(CCCCNS(=O)(=O)c1ccc(Cl)cc1)CCCc1cccnc1)C(=O)O (stereo not drawn)	20
O=C(O)CCC(C/C=C/c1cccnc1)CCCCNS(=O)(=O)c1ccc(Cl)cc1 (stereo not drawn)	7
O=C(O)CCC(CCCCNS(=O)(=O)c1ccc(Cl)cc1)CCn1ccnc1 (stereo not drawn)	40
O=C(O)C(=O)NC(CCCCNS(=O)(=O)c1ccc(Cl)cc1)CCCc1cccnc1 (stereo not drawn)	150
O=C(O)CC(CCCCNS(=O)(=O)c1ccc(Cl)cc1)CCCc1cccnc1 (stereo not drawn)	7
O=C(O)CCC(CCCCNS(=O)(=O)c1ccc(Cl)cc1)CCCc1cccnc1 (stereo not drawn)	20

The next molecules have a lower IC50 than those just listed; values first:

IC50 [nM]	Structure (SMILES)
5	O=S(=O)(NCCCCC(CCCc1cccnc1)CCC1N=NN=N1)c1ccc(Cl)cc1 (stereo not drawn)
3	O=C(O)CCC(CCCCNS(=O)(=O)c1ccc(Cl)cc1)CCCn1ccnc1 (stereo not drawn)
3	O=C(O)CCC(CCCCNS(=O)(=O)c1ccc(Cl)cc1)CCCc1ccc[n+]([O-])c1 (stereo not drawn)
3	CC(CC(CCCCNS(=O)(=O)c1ccc(Cl)cc1)CCCc1cccnc1)C(=O)O (stereo not drawn)
3	O=C(O)CCC(CCCCNS(=O)(=O)c1ccc(Cl)cc1)CCOc1cccnc1 (stereo not drawn)
2	O=C(O)CSC(CCCCNS(=O)(=O)c1ccc(Cl)cc1)CCCc1cccnc1 (stereo not drawn)
1	Cc1ccc(S(=O)(=O)NCCCCC(CCCc2cccnc2)CCC(=O)O)cc1 (stereo not drawn)
